In ChEMBL document CHEMBL3351822, “Spongiapyridine and related spongians isolated from an Indonesian Spongia sp” (J Nat Prod, 2014):
pIC50: −log10 of the molar value. Active and inactive are the calls of the source. The rule behind the calls is not given here.

Legend:
[1] = target: T1, Nitric oxide synthase, inducible (Mus musculus) (UniProt P29477); experiment: Inhibition of LPS-induced iNOS activity in mouse RAW264.7 cells after 24 hrs; format: cell-based
T1 sequence (whole entry): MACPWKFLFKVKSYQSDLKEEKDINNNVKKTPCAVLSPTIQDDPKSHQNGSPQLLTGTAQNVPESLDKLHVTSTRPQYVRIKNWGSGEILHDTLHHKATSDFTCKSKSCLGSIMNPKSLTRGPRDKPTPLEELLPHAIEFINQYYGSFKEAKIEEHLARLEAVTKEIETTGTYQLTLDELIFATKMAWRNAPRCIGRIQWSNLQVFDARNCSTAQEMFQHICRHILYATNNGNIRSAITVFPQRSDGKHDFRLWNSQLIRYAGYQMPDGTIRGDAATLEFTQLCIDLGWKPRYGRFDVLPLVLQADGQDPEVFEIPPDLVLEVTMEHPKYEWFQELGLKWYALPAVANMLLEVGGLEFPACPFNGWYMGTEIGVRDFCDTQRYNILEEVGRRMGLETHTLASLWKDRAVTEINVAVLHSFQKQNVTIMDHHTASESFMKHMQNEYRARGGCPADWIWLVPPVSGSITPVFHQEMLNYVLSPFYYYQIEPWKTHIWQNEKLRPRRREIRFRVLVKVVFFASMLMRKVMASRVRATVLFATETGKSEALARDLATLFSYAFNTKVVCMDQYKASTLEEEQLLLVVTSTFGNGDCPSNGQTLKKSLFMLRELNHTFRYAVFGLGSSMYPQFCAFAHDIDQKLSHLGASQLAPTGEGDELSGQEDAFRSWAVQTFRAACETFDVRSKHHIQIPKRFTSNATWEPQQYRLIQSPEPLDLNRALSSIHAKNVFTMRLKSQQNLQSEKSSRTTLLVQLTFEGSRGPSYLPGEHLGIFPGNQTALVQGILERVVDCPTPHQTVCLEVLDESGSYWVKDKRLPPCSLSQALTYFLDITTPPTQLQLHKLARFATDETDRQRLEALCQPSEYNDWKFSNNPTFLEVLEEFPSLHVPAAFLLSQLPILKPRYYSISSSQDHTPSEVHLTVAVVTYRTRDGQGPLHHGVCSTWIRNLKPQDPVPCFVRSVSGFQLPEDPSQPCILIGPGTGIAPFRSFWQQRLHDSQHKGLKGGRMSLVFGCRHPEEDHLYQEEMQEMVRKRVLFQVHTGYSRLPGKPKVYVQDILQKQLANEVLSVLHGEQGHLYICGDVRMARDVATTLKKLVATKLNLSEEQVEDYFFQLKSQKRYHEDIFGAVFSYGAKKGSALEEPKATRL

[2] = target: NAD(P)H dehydrogenase [quinone] 1 (Mus musculus) (UniProt Q64669); experiment: Induction of quinone reductase 1 in mouse Hepa-1c1c7 cells after 48 hrs by MTT assay; format: cell-based
NAD(P)H dehydrogenase [quinone] 1 (Mus musculus), sequence (Q64669 whole entry): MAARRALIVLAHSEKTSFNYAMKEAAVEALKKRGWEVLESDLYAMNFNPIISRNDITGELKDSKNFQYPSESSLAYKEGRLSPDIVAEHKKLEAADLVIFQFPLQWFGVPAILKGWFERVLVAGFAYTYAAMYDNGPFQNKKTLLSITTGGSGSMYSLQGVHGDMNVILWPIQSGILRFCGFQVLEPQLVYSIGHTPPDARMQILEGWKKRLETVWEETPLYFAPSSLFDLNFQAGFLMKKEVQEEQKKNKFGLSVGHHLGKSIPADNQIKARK
Method in brief: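 QR1 induction measured in cultured murine Hepa 1c1c7 hepatoma cells. Potency is expressed as the CD value, the test-compound concentration needed to double QR1 enzymatic activity.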

[3] = target: Nuclear factor NF-kappa-B complex (Homo sapiens) (UniProt Q00653+P19838+Q04206); experiment: Inhibition of TNF-alpha-induced NF-kappaB activity in HEK293 cells after 6 hrs by luciferase reporter gene assay; format: cell-based
Nuclear factor NF-kappa-B complex (Homo sapiens), sequence (P19838 whole entry, looked up): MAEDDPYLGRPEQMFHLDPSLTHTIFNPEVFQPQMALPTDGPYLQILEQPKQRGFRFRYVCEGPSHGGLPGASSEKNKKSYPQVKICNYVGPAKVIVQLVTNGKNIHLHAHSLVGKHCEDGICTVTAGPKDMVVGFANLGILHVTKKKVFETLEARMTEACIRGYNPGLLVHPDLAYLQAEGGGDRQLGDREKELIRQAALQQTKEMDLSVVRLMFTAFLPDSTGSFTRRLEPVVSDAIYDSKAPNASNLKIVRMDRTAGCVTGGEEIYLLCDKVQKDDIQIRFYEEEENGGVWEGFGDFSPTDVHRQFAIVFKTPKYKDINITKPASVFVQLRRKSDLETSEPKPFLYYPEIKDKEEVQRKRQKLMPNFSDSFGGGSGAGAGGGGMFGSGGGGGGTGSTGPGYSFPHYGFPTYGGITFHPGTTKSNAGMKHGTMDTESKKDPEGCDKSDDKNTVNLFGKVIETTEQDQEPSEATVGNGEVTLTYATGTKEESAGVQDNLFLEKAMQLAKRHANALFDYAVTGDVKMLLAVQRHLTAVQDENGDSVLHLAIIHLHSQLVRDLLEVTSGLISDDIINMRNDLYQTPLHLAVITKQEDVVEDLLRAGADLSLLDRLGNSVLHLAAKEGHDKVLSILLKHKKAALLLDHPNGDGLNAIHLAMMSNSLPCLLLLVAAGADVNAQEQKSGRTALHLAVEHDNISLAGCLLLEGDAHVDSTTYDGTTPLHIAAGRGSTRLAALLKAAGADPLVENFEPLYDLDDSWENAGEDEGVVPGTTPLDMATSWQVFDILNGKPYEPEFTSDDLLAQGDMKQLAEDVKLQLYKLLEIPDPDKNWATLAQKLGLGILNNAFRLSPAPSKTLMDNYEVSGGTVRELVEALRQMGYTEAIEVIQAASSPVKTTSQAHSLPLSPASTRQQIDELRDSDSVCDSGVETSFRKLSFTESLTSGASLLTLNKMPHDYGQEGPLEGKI
Nuclear factor NF-kappa-B complex (Homo sapiens), sequence (Q00653 whole entry, looked up): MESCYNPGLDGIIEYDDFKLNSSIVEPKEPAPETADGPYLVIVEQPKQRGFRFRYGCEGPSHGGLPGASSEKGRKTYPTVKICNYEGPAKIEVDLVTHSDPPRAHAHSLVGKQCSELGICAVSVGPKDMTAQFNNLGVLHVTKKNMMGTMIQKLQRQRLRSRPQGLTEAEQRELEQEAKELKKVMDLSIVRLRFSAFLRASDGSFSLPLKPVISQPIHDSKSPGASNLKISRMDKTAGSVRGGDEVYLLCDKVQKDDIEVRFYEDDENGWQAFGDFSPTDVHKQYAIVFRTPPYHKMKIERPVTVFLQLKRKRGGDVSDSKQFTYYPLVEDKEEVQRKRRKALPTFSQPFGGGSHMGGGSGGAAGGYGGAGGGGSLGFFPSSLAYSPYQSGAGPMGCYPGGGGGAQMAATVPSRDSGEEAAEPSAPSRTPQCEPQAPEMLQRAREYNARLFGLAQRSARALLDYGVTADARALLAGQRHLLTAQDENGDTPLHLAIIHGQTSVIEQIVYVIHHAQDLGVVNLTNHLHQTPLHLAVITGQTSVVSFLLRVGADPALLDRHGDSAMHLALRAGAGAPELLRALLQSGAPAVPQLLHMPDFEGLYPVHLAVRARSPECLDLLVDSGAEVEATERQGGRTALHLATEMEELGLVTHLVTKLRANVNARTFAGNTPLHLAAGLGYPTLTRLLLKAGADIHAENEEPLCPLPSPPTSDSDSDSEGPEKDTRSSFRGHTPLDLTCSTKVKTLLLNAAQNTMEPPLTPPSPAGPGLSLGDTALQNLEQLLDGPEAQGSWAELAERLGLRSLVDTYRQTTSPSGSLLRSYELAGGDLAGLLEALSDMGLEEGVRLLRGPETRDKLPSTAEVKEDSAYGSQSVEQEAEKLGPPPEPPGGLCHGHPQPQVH
Nuclear factor NF-kappa-B complex (Homo sapiens), sequence (Q04206 whole entry, looked up): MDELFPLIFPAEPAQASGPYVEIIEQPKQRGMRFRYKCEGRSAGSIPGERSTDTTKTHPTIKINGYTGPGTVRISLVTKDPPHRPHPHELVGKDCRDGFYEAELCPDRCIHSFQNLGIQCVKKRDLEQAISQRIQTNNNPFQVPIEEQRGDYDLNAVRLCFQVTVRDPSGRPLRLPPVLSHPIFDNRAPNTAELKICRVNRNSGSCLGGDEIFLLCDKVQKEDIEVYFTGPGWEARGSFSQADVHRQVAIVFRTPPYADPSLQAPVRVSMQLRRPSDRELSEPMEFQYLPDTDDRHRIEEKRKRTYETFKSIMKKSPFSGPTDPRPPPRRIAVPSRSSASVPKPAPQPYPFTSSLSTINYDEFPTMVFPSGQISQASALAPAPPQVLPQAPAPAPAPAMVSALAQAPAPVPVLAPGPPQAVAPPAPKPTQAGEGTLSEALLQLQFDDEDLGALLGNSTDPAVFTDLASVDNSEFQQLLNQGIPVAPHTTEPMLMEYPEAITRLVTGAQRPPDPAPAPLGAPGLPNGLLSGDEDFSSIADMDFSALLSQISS

[4] = target: Beta-secretase 1 (Homo sapiens) (UniProt P56817); experiment: Inhibition of BACE1 (unknown origin) assessed as proteolytic cleavage of amyloid precursor protein after 16 hrs at < 100 uM by chemiluminescence assay
Beta-secretase 1 (Homo sapiens), sequence (P56817 whole entry): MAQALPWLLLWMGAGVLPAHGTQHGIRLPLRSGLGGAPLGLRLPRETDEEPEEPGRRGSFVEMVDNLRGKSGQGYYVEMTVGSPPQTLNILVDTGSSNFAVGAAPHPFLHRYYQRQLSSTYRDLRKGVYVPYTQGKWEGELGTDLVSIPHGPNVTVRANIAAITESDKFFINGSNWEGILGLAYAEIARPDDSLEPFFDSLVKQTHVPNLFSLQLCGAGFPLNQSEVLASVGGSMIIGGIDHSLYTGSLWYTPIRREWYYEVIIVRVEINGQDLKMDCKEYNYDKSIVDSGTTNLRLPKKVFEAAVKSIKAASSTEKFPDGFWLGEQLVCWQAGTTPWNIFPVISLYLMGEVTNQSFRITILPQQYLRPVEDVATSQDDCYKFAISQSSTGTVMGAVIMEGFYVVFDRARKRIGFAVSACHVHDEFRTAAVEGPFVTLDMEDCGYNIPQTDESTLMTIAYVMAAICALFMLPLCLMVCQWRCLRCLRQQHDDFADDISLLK

[5] = target: T2, Aromatase (Homo sapiens, UniProt P11511); experiment: Inhibition of aromatase (unknown origin) using dibenzylfluorescein substrate after 24 hrs by fluorescence assay
T2 sequence (P11511 whole entry): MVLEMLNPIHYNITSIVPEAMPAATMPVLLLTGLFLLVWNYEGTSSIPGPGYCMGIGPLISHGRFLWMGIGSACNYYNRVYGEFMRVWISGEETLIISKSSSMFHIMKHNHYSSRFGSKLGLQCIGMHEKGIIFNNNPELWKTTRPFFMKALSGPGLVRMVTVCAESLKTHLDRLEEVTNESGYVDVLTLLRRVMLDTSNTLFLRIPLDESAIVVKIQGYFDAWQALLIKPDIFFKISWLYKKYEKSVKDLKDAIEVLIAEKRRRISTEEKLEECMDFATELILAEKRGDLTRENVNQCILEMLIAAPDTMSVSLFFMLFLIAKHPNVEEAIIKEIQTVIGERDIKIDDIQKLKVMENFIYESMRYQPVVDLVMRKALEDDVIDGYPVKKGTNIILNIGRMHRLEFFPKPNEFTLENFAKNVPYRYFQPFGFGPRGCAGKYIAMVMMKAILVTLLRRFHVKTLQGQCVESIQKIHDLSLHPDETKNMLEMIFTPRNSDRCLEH

[6] = target: T2, Aromatase; experiment: Inhibition of aromatase (unknown origin) using dibenzylfluorescein substrate at 50 uM after 24 hrs by fluorescence assay

CC1=C(O)C(=O)C[C@]2(C)[C@H]3CCc4cocc4[C@]3(CO)CCC12O (some centres not stated) was tested, and the inhibition [1] was “inactive”, the CD [2] was 11.2 µM and the ED50 [3] was greater than 50 µM. The inhibition [4] was “inactive” and the pIC50 [5] was 4.46.

With CC1=C(O)C(=O)C[C@@]2(C)[C@H]1CC[C@@]1(CO)c3cocc3CC[C@@H]12 the inhibition [1] was “inactive”, the inhibition at 50 µM [6] was less than 50% and the ED50 [3] was greater than 50 µM. For the same molecule, the inhibition [4] was “inactive”.

With CC1=C(O)C(=O)C[C@@]2(C)[C@H]1CC[C@@]1(CO)c3cnccc3C(=O)C[C@@H]12 the inhibition [1] was “inactive”, the inhibition at 50 µM [6] was less than 50% and the ED50 [3] was greater than 50 µM. The inhibition [4] was “inactive”.

In the case of C[C@]12CC(=O)OC[C@@](C)(C(=O)O)[C@@H]1CC[C@@]1(CO)c3cocc3CC[C@@H]12, the inhibition [1] was “inactive”, the inhibition at 50 µM [6] was less than 50% and the ED50 [3] was greater than 50 µM. For the same molecule, the inhibition [4] was “inactive”.
